The list is not random: actives were taken first. Their share in the collection is about 2.9%.
SENP1 FRET inh – inhibitors of human SENP1 SUMO protease catalytic domain | AID 624204 | 360,000 compounds, 0.21% hits | recombinant SENP1 catalytic domain, CyPet-SUMO1-YPet FRET cleavage | inhibition, % at 10 µM;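 active means inhibition at least 30% at 10 µM, raw YFP signal under a set limit, fluorescence ratio 0.5 to 1.5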;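 further: 0% = enzyme with DMSO and 100% = no enzyme wells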
Target sequence (Q9P0U3 419-644 limits assumed): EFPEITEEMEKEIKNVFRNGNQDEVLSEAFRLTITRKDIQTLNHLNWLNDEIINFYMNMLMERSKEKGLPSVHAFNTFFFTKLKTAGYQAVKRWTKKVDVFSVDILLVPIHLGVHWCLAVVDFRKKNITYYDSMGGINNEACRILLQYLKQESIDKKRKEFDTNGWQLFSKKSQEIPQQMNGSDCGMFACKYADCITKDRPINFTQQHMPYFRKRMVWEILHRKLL
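Test system: human SENP1 catalytic domain; medium: Tris pH 8 buffer plus EDTA, NaCl, BME, BSA, NP40, catalase; incubation: 50 min reaction at room temperature; technique: FRET, CFP and YFP emission; controls: no-enzyme low control and enzyme-plus-DMSO high control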
SENP8 block-1 – SENP8 protease inhibition | 330,000 compounds, 1.2% hits | purified SENP8, Z-RLRGG-aminoluciferin cleavage, luminescence | AID 2540 | Q96LD8 | inhibition, % at 10 µM; in the data active means inhibition above about 50%
SENP7 inh – inhibitors of human SENP7 protease. Q9BQF6. recombinant SENP7, Z-RLRGG-aminoluciferin luminescence, 40 min. inhibition, % at 5 µM. 330,000 compounds, 1.5% hits;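 active means inhibition above about 50% at the single test dose, limit read from the data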;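 further: plate controls were DMSO with enzyme for no effect and no enzyme buffer wells for full effect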
Target sequence (Q9BQF6 706-1050 limits assumed): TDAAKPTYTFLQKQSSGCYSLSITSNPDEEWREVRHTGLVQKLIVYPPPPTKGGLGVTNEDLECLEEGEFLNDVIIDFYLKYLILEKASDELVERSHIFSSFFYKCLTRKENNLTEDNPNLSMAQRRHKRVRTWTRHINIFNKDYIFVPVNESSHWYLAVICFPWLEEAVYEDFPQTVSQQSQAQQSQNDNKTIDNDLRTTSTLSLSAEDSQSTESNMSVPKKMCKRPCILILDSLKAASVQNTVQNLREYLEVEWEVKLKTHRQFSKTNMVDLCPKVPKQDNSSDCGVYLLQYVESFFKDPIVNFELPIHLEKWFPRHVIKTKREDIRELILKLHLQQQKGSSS
SENP8 block-2 – SENP8 (human) protease inhibition; 360,000 compounds, 0.64% hits; Q96LD8; inhibition, % at 20 µM; recombinant SENP8, Nedd8 substrate fluorescence; in the data active means inhibition mostly above about 40%, no sharp cut-off; inactive means mostly below about 27%
Apaf-1 inh – blocks human Apaf-1 apoptosome activity. O14727. reconstituted apoptosome caspase-3 activity, DEVD-Rh110 fluorescence. inhibition, % at 20 µM. 330,000 compounds, 0.71% hits; active means inhibition of at least 40% at 20 µM;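 further: plate controls were DMSO wells for no effect and DEVD-CHO caspase inhibitor wells for full effect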
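Material: biochemical Apaf-1 apoptosome reconstitution. Medium: Hepes buffer, pH 7.5. Also added: cytochrome c activation, bis-DEVD rhodamine 110 substrate. Timing: 30 min compound preincubation, 50 min activation, room temperature. Measured by: rhodamine 110 fluorescence at Ex 480/Em 540 nm.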
SENP6 block – blocks the human protease SENP6; Q9GZR1; Recombinant SENP6 catalytic domain, aminoluciferin luminescence; inhibition, % at 10 µM; 330,000 compounds, 1.8% hits; AID 2599;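 active means inhibition above about 50% at the single tested dose, limit read from the data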;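 further: plate controls were DMSO wells with enzyme for no effect and DMSO wells lacking enzyme for full effect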
SENP8 conf – SENP8 (human) inhibition, single concentration confirmation | shares compounds with SENP8 block-2 | AID 624319 | purified SENP8, Nedd8-AMC/pro-Nedd8 cleavage fluorescence, 30 min | 1,400 compounds, 15% hits | inhibition, % at 25 µM; in the data active means inhibition mostly above about 39%, no sharp cut-off; inactive means mostly below about 34%
Active calls of the source: *.

What do the screens show for `CCn1nnc2cc(C(=O)N3CCC(C(=O)OC)CC3)ccc21`?
SENP1 FRET inh: 12; SENP8 block-1: 8; SENP7 inh: 5; SENP8 block-2: -9; Apaf-1 inh: -5; SENP6 block: -8

How did CC(C)CCSc1cc(NCCO)c([N+](=O)[O-])c2nonc12 do in these assays?
SENP1 FRET inh: -14; SENP8 block-1: -4; SENP7 inh: -6; SENP8 block-2: 49*; Apaf-1 inh: 8; SENP6 block: 34; SENP8 conf: 27

What do the screens show for `CC1=NN(c2cc(Cl)c(S(=O)(=O)O)cc2Cl)C(=O)C1`?
SENP1 FRET inh: 3; SENP8 block-2: 66*; SENP8 conf: 14

What do the screens show for `COCCN1C(=O)CSCC1(C)C(=O)NCc1ccccc1` (stereo unspecified)?
SENP1 FRET inh: -1; SENP8 block-2: 18

What do the screens show for `O=[N+]([O-])c1cccnc1Nc1ccc(Cl)cc1`?
SENP1 FRET inh: 2; SENP8 block-2: 33

Results for Cc1ccc(C=C2C=C(c3ccccc3)OC2=O)cc1 ?
SENP1 FRET inh: -77; SENP8 block-2: -25

Results for O=c1cc(-c2ccc(Cl)c(Cl)c2)[nH][nH]1 ?
SENP1 FRET inh: 2; SENP8 block-1: 1; SENP7 inh: 14; SENP8 block-2: 33; Apaf-1 inh: 26; SENP6 block: -6

Results for Cc1[nH]n2c(=O)cc(-c3ccc([N+](=O)[O-])cc3)nc2c1-c1ccccc1 ?
SENP1 FRET inh: 1; SENP8 block-1: 5; SENP7 inh: 1; SENP8 block-2: 44*; Apaf-1 inh: 8; SENP6 block: -3; SENP8 conf: 19

Results for O=C(Nc1ccc([N+](=O)[O-])cc1)Nc1ccc(N2CCOCC2)c2nonc12 ?
SENP1 FRET inh: 6; SENP8 block-1: 6; SENP7 inh: 12; SENP8 block-2: 46*; Apaf-1 inh: 27; SENP6 block: 8; SENP8 conf: 21

Results for COc1ccccc1OCC(=O)Nc1ccncc1 ?
SENP1 FRET inh: -3; SENP8 block-1: -6; SENP7 inh: -4; SENP8 block-2: 12; Apaf-1 inh: -3; SENP6 block: -4

Results for Cc1ccc(N=C2N=C(N)c3ccccc32)c(C)c1 ?
SENP1 FRET inh: 1; SENP8 block-1: -5; SENP7 inh: -4; SENP8 block-2: 42*; Apaf-1 inh: -5; SENP6 block: -13; SENP8 conf: 12

Results for O=[N+]([O-])c1ccc(N/N=C/c2c[nH]c3ccccc23)cc1 ?
SENP1 FRET inh: -23; SENP8 block-1: -18; SENP7 inh: 3; SENP8 block-2: 52*; Apaf-1 inh: 25; SENP6 block: -4; SENP8 conf: 4

What do the screens show for `O=C1CC(c2nc3ccccc3[nH]2)CN1c1ccccc1` (stereo unspecified)?
SENP1 FRET inh: 1; SENP8 block-1: 6; SENP7 inh: -2; SENP8 block-2: 13; Apaf-1 inh: 0; SENP6 block: -8

How did O=C(/C=C/NNC(=O)c1ccc(Cl)cc1)c1ccccc1 do in these assays?
SENP1 FRET inh: 1; SENP8 block-1: -9; SENP7 inh: -8; SENP8 block-2: 39*; Apaf-1 inh: 23; SENP6 block: -1; SENP8 conf: 32

How did COc1ccc(CNC(=O)[C@H](C)N2C(=O)N3CCc4c([nH]c5ccccc45)[C@@]3(C)C2=O)cc1OC do in these assays?
SENP1 FRET inh: 2; SENP8 block-1: -2; SENP7 inh: 4; SENP8 block-2: 51*; Apaf-1 inh: -5; SENP6 block: -3; SENP8 conf: -5

Results for CC(=O)Nc1ccc(NC(=O)c2ccccc2F)cc1 ?
SENP1 FRET inh: 2; SENP8 block-1: -3; SENP7 inh: 1; SENP8 block-2: 10; Apaf-1 inh: -11; SENP6 block: 6

What do the screens show for `CC1CCCCC1NS(=O)(=O)c1ccc2c(c1)CC(=O)N2C` (stereo unspecified)?
SENP1 FRET inh: 2; SENP8 block-1: 2; SENP7 inh: -1; SENP8 block-2: 3; Apaf-1 inh: 6; SENP6 block: 9

How did Cc1ccc(CNC(=O)CCNC(=O)c2ccc([N+](=O)[O-])cc2)cc1 do in these assays?
SENP1 FRET inh: 4; SENP8 block-1: 0; SENP7 inh: 7; SENP8 block-2: 12; Apaf-1 inh: -3; SENP6 block: -13

Results for O=C(CCCN1C(=O)c2cccc3cccc(c23)C1=O)N1CCN(c2ccc(F)cc2)CC1 ?
SENP1 FRET inh: -2; SENP8 block-1: 1; SENP7 inh: 8; SENP8 block-2: -66; Apaf-1 inh: 6; SENP6 block: 1

Results for O=S1(=O)CC(N2CC=CC2)CN1C1CCCCC1 (stereo unspecified) ?
SENP1 FRET inh: 0; SENP8 block-2: 41*; SENP8 conf: 36*

What do the screens show for `COC(=O)CCCC1=CC2=C(c3ccccc3)C(=O)C(C)(OC(=O)C3CCCC3)C(=O)C2=CN1CCCCO` (stereo unspecified)?
SENP1 FRET inh: -24; SENP8 block-1: -1; SENP7 inh: 6; SENP8 block-2: 48*; Apaf-1 inh: 16; SENP6 block: 5; SENP8 conf: 66*

Results for COC/C=C/C1=CC2=CC(=O)C(C)(OC(=O)c3cnc4ccccc4n3)C(=O)C2=CN1CCCCO (stereo unspecified) ?
SENP1 FRET inh: -17; SENP8 block-1: 9; SENP7 inh: 15; SENP8 block-2: 56*; Apaf-1 inh: 32; SENP6 block: 31; SENP8 conf: 46*

Results for Cc1ccc2nc(-c3ccc(NC(=O)COC(=O)c4ccco4)cc3)sc2c1 ?
SENP1 FRET inh: -33; SENP8 block-1: -2; SENP7 inh: -4; SENP8 block-2: -436; Apaf-1 inh: 0; SENP6 block: -12

Results for CCOC(=O)Nc1ccc2c(C)cc(=O)oc2c1 ?
SENP1 FRET inh: 1; SENP8 block-1: -20; SENP7 inh: 10; SENP8 block-2: -279; Apaf-1 inh: -3; SENP6 block: 16

What do the screens show for `CC(C)NC(=O)C1(C)CSCC(=O)N1CCCn1ccnc1` (stereo unspecified)?
SENP1 FRET inh: -4; SENP8 block-2: 19

Screens (PubChem)
